Screening results (PubChem)
Insulin prom act – activators of insulin promoter-driven GFP, primary screen, imaging, TRM-6 cells, eGFP reporter, cell count | plate-scaled: unstimulated 0, stimulated control 100 | AID 1296, 2008 | 0.81% of 130,000 active | activation, % at 2 µM;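 active = activation at 2 µM above a set limit, confirmed on inspection of the cell images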;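 note: share of cells whose green reporter signal exceeds an intensity cutoff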
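material = TRM-6 human fetal islet cells, insulin promoter–eGFP reporter | input = 1,000 TRM-6 cells seeded per well | benchmarks = stimulated versus unstimulated wells as plate controls | measured by = automated fluorescence imaging of paraformaldehyde-fixed, Hoechst-counterstained cells, green channel | schedule = compound exposure 48 h, 37 °C | reagent = tamoxifen at 0.75 µM added at seeding for reporter induction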
Starred values were filed as active, the others as inactive. Shown is part of a subset that was picked to be rich in hits.

SMILES	Insulin prom act
Cc1ccc(NC(=O)CSc2nnc(-c3cccnc3)s2)cc1	9.4
COC(=O)c1cc(C#N)c(Oc2ccc(F)cc2)nc1C	6.9
CCOc1ccc(OCCCCOc2ccccc2C(C)=O)cc1	-3.4
COc1ccccc1N1CCN(S(=O)(=O)c2cccs2)CC1	2.9
CC(C)CCN1CCN(CC(c2ccccc2)c2ccccc2)CC1CCO (centres undefined)	8.3
Cc1ccnc(SCC(=O)c2ccc(Br)cc2)c1C#N	-61.1
CCOC(=O)/C(C#N)=C\c1ccc(CC)s1	3.3
CCOc1cc(C(=O)Nc2ccccc2N2CCN(S(C)(=O)=O)CC2)cc(OCC)c1OCC	22.7
COc1cc(C(=O)Oc2cc(C)cc(C)c2)cc(OC)c1OC	607.1*
CCSc1cc(N2CCOCC2)nc(-c2ccc(Cl)cc2)n1	0.0
Cc1ccc(-c2ccc(CCC(=O)O)n2-c2ccc(O)cc2)cc1	-8.6
CC(C)OC(=O)CCNc1n[nH]c(=O)[nH]c1=O	542.9*
O=[N+]([O-])c1ccc(-c2ccc(/C=N/Nc3nc(NCc4ccccc4)nc(N4CCOCC4)n3)o2)cc1	200.0*
O=C(Nc1ccccc1N1CCOCC1)c1cccnc1	8.3
Cc1ccc(NC(=O)C2CCCN2C(=O)Oc2ccccc2)cc1C (centres undefined)	0.0
Cc1ccc(S(=O)(=O)NCC(c2cccnc2)N(C)C)cc1 (centres undefined)	8.7
O=C(NCc1cccnc1)c1cccn1-c1ncc(C(F)(F)F)cc1Cl	-7.1
OCCCc1n[nH]c(=S)n1-c1ccccc1	-6.7
CC(=O)Nc1ccc(NC(=O)CSc2nc(C)nc3sc(C)c(C)c23)cc1	-6.7
CCCCNC(=O)C1CC(c2ccccc2[N+](=O)[O-])=NO1 (centres undefined)	161.3*
COc1ccc(/C=N/NC(=O)c2cc(=O)[nH]c3ccccc23)cc1OC	0.0
CCN(CC)S(=O)(=O)c1ccc(NS(=O)(=O)c2ccc(F)cc2)cc1	-6.7
O=C(CSc1nc2ccccc2o1)Nc1ccc(N2CCOCC2)cc1	0.0
Cc1cc(C)n(CC(O)Cn2c3ccc(Br)cc3c3cc(Br)ccc32)c(=O)n1 (centres undefined)	77.1*
O=C(NCc1ccco1)C(c1ccccc1)N(Cc1ccccc1)C(=O)Cn1nnc2ccccc21 (centres undefined)	64.3
SMILES	Insulin prom act
Cc1n[nH]c(=S)n1/N=C/c1ccc(OCc2ccc(Cl)cc2)cc1	0.0
CCOC(=O)C1(CC2CCCCO2)CCN(Cc2nc(C(C)C)cs2)CC1 (centres undefined)	375.0*
CSc1nc2ccc(NC(=O)C3CC(=O)N(Cc4ccccc4)C3)cc2s1 (centres undefined)	0.0
Cc1cc(C)nc(NC(=O)CSc2nc3ccccc3s2)n1	-4.2
O=C(CSc1nnc(-c2ccncc2)o1)Oc1ccccc1	690.0*
Cc1ccnc(SCC(=O)O)n1	-3.2
CN(Cc1cnn(C)c1)C(=O)C1CCCCC1C(=O)O (centres undefined)	272.1
CC(C)(C)C(=O)Nc1nc(C2CCCN2S(=O)(=O)c2ccc(Cl)cc2)cs1 (centres undefined)	-3.1
Cc1cccc(NC(=O)/C(C#N)=C/c2ccc(Sc3ccccc3)o2)c1C	-100.0
Cc1ccc(CSCC(=O)Nc2ccc3c(c2)OCO3)cc1	-5.6
O=C(CSc1nc2ccccc2s1)NNC(=S)Nc1ccccc1	-3.2
COc1ccc(Cn2nnnc2CN2CCC(O)(c3ccc(F)cc3)CC2)cc1	7.1
CC(OC(=O)c1ccncc1)C(=O)Nc1cc(S(=O)(=O)N2CCCCC2)ccc1Cl (centres undefined)	-6.5
CCOC(=O)N1CCN(S(=O)(=O)c2ccc(OCC(=O)OC)c(Cl)c2)CC1	-2.9
CC(C)(C)c1ccc(/C=N/NC(=S)NC2CCCCC2)cc1	421.4*
O=C1N(Cc2cccc(Cl)c2)C[C@@H]2C[C@@H](c3ccco3)N3CCC[C@@]123	683.3*
CCS(=O)(=O)N1CCCC(C(=O)NCCc2ccccc2)C1 (centres undefined)	-6.5
O=C(NCc1ccccn1)C(=O)NN=C1CCCCCCC1	8.1
Cc1nn(C)c(C)c1CNC(=O)c1cc2n(n1)C(C(F)(F)F)CC(c1cccs1)N2 (centres undefined)	278.9
CCOc1nc(NC(=O)NS(=O)(=O)Oc2cccc(Cl)c2)nc(-c2ccccc2)n1	-77.8
CCOC(=O)C1CCN(C(=O)COc2ccc(Cl)cc2)CC1	0.0
O=S(=O)(c1ccccc1Cl)N1CCCC1c1nc(-c2ccc(Cl)cc2)no1 (centres undefined)	4.2
COc1cnn(-c2ccc(C)cc2)c(=O)c1Cl	145.5
O=C(OC(C(=O)NCc1ccc2c(c1)OCO2)c1ccncc1)c1ccc(Cl)nc1 (centres undefined)	4.8
CC(=O)Nc1ccc(NC(=O)C(C)O/N=C/c2cccc([N+](=O)[O-])c2)cc1 (centres undefined)	-8.1
SMILES	Insulin prom act
CSc1cccc(NC(=O)CSc2ccc(C)cc2)c1	-6.7
CN(C)S(=O)(=O)c1cccc(NC(=S)NC(=O)C2CCCCC2)c1	-7.7
CC(C)C(=O)Nc1cccc(S(=O)(=O)c2cccc(NC(=O)C(C)C)c2)c1	487.5*
COc1cccc(C2C3CN(C)CC=C3C(C#N)=C(N)C2(C#N)C#N)c1OC (centres undefined)	147.2*
O=C(O)c1cccc(NS(=O)(=O)c2cccc3nsnc23)c1	-7.4
CN(C)S(=O)(=O)c1ccc(C(=O)Nc2ccc(CCC(=O)N3CCCC3)cc2)cc1	448.6*
O=C(Nc1ccccc1[N+](=O)[O-])c1cccnc1Cl	-3.1
CC(C)NC(=O)C1CCCN(S(=O)(=O)c2cccs2)C1 (centres undefined)	9.1
NC(=O)CN1CCOCCOCCN(CC(N)=O)CCOCCOCC1	-2.3
CCC(=O)Nc1ccc(S(=O)(=O)Nc2ccc(Cl)nn2)cc1	7.1
Cc1nn(-c2ccccc2)c(Oc2ccccc2)c1C=O	6.7
CCOC(=O)c1sc2nc(C)[nH]c(=S)c2c1C	-78.6
CCCC(=O)Nc1ccc(Cl)c(NC(=O)C(C)(C)C)c1	790.0*
CCc1nnc(NC(=O)CSc2ccc(-c3ccco3)nn2)s1	115.4
Cc1ccc(C(=O)CSc2nnc(-c3ccccc3)o2)cc1	113.3
CCC(C)NC(=O)C(=O)NCC1CCCN1CC (centres undefined)	0.0
O=C(O)c1csc(N/N=C/c2ccc(Br)cc2)n1	0.0
COc1ccc(/C=C2\NC(=S)N(CC3CCCO3)C2=O)c(OC)c1C (centres undefined)	-3.3
Cc1cc(C(=O)CSc2nnnn2C)c(C)n1CCc1ccc(F)cc1	125.8*
CC1CC(NS(=O)(=O)c2cccs2)CC(C)(C)C1 (centres undefined)	121.4
CNS(=O)(=O)c1ccc(Cl)nc1	7.7
CC(Oc1ccc(Cl)cc1Cl)C(=O)NC1CCSC1=O (centres undefined)	9.1
COC(=O)c1sccc1NC(=O)c1ccco1	168.8
COc1cc(NS(=O)(=O)c2ccc3c(c2)n(C)c(=O)n3C)cc(OC)c1	-8.3
CC(C)(C)NC(=O)c1cnn(-c2ccccc2)c1NC(=O)c1ccccc1	0.0
